Data published in PubChem BioAssay AID2657 (Broad Institute, 2010).

Tested on: platelets, SFLLRN actin polymerization, FITC-phalloidin flow
Assay: inhibition of SFLLRN-induced platelet actin polymerization, late-stage follow-up, selectivity assay for platelet granule secretion inhibitor project, cell-based, FITC-phalloidin flow cytometry, repeated runs (AID 2657)
Settings: at 10 µM; active compounds read high
Outline: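 Detection – FITC-phalloidin F-actin staining, flow cytometry · Test system – Gel-filtered platelets · Also added – SFLLRN agonist peptide at 5 µM, or no agonist · Timing – 20 min compound, 15 min agonist, 37 °C · Doses – 10 µM compound, single dose · Controls – 0.3% DMSO neutral control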

Row | Structure (SMILES) | inhibition
1 | Cc1ccc(-n2c(N)c(C#N)c(-c3ccccc3)c(C#N)c2=O)cc1 | 99%
2 | C/C(=N/NC(=O)C1CCCC1)c1ccc(NC(=O)C(F)(F)F)cc1 | 73.5%
